In ChEMBL document CHEMBL1153096, “Properly substituted 1,4-dioxane nucleus favours the selective M3 muscarinic receptor activation” (Bioorg Med Chem, 2009):
The source made the active and inactive calls. No cut-off for these calls is given here.

What was measured:
[1] = biological target: Muscarinic acetylcholine receptor M3 (Homo sapiens, UniProt P20309); experiment: Displacement of [3H]NMS from human muscarinic M3 receptor expressed in CHO cells by microplate scintillation counting; format: cell-based
[2] = Antagonist activity at muscarinic M4 receptor in guinea pig lung assessed as effect on muscle contraction; format: functional, Cavia porcellus
[3] = biological target: Muscarinic acetylcholine receptor M3 (Cavia porcellus) (UniProt Q8VH26); experiment: Agonist activity at muscarinic M3 receptor in guinea pig ileum assessed as inhibition of electrically-stimulated muscle contraction; format: functional, tissue-based
Summary of the method: (§1)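 Male guinea pig (250-350 g, fasted 24 h) ileal segments 2-3 cm, 1.0 g tension, 37 °C, Krebs-Henseleit with carbogen; 45 min equilibration, isometric contractions. Cumulative agonist concentration-response curves; pD2 by linear regression; intrinsic activity relative to bethanechol maximum; means ± SEM of four to six experiments.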

Oryctolagus cuniculus [4] = organism: Oryctolagus cuniculus; experiment: Antagonist activity at muscarinic M1 receptor in New Zealand White rabbit vas deferens assessed as effect on muscle contraction up to 30 uM; format: functional, tissue-based
[5] = biological target: Muscarinic acetylcholine receptor M3 (Cavia porcellus) (UniProt Q8VH26); experiment: Intrinsic activity at muscarinic M3 receptor in guinea pig ileum assessed as inhibition of electrically-stimulated muscle contraction relative to bathanecol; format: tissue-based; summary of the method: as §1
[6] = biological target: T1, Muscarinic acetylcholine receptor M5 (Homo sapiens, UniProt P08912); experiment: Displacement of [3H]NMS from human muscarinic M5 receptor expressed in CHO cells by microplate scintillation counting; format: cell-based
T1 sequence (P08912 whole entry): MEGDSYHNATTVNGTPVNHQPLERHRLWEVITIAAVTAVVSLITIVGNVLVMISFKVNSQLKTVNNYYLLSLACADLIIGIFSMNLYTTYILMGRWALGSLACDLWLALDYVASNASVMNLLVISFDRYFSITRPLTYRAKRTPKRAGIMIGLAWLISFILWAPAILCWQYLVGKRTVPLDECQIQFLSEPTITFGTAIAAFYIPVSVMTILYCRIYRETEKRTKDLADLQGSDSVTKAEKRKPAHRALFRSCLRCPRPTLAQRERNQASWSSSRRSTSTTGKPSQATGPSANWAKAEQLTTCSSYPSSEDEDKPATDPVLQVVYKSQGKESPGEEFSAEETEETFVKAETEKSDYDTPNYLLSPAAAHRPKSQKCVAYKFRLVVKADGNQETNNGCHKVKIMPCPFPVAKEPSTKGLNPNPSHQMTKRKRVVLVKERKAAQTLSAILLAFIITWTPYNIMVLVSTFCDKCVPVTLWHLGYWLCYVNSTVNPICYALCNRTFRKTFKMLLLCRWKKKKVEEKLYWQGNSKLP

[7] = biological target: T2, Muscarinic acetylcholine receptor M1 (Homo sapiens, UniProt P11229); experiment: Displacement of [3H]NMS from human muscarinic M1 receptor expressed in CHO cells by microplate scintillation counting; format: cell-based
T2 sequence (P11229 whole entry): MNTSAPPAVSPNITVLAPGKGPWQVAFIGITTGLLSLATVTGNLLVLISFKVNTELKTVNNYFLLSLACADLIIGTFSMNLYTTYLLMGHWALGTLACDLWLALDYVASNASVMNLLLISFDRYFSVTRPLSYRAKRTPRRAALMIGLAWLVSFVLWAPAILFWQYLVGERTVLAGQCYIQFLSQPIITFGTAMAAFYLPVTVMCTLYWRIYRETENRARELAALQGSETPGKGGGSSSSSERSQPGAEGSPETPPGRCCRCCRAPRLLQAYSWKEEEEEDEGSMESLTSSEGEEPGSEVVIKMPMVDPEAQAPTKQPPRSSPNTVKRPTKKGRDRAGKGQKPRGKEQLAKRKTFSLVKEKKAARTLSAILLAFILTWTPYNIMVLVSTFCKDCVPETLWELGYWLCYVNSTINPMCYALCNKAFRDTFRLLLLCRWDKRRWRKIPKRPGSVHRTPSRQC

Cavia porcellus [8] = organism: Cavia porcellus; experiment: Intrinsic activity at muscarinic M4 receptor in guinea pig lung assessed as inhibition of electrically-stimulated muscle contraction relative to bathanecol
Summary of the method: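 Male guinea pig peripheral lung strips (15 × 2 × 2 mm) from lower lobe, 0.3 g resting tension, 37 °C, Krebs-Henseleit with carbogen; 45 min equilibration, isometric contractions. Cumulative agonist concentration-response curves; pD2 by linear regression; intrinsic activity relative to bethanechol maximum; means ± SEM of four to six experiments.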

[9] = biological target: T3, Muscarinic acetylcholine receptor M4 (Homo sapiens, UniProt P08173); experiment: Displacement of [3H]NMS from human muscarinic M4 receptor expressed in CHO cells by microplate scintillation counting; format: cell-based
T3 sequence (P08173 whole entry): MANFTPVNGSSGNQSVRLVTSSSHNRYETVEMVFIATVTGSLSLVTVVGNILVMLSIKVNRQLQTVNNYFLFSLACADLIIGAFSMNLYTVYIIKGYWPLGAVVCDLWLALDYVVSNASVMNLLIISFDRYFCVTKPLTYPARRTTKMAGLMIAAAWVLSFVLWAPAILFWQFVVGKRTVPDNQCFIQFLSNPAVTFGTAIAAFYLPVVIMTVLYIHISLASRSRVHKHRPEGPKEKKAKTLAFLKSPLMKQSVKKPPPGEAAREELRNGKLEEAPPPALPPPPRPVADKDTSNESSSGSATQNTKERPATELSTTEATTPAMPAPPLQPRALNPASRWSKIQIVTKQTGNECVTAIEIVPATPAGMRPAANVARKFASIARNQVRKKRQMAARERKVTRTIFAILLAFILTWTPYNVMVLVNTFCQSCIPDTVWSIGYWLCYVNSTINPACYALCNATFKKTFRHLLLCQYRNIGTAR

[10] = biological target: T4, Muscarinic acetylcholine receptor M2 (Homo sapiens, UniProt P08172); experiment: Displacement of [3H]NMS from human muscarinic M2 receptor expressed in CHO cells by microplate scintillation counting; format: cell-based
T4 sequence (P08172 whole entry): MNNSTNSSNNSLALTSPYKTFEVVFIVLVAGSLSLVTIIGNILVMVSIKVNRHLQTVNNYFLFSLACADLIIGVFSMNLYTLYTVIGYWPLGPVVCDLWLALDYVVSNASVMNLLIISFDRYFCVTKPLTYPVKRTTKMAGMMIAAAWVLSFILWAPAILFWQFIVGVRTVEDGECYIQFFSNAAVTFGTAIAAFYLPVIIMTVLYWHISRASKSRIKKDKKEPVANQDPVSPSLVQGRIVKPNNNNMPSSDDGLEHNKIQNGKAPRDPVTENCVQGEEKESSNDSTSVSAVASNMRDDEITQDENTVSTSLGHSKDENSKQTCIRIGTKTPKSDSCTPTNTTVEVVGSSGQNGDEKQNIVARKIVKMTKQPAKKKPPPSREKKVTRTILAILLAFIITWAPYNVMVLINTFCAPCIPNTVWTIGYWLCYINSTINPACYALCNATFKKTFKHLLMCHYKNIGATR

Oryctolagus cuniculus [11] = organism: Oryctolagus cuniculus; experiment: Agonist activity at muscarinic M1 receptor in New Zealand White rabbit vas deferens assessed as inhibition of electrically-stimulated muscle contraction; format: functional
Summary of the method: (§2)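 Prostatic portion of male-free-listed New Zealand white rabbit (3.0-3.5 kg, fasted 24 h) vas deferens in modified Krebs, 31 °C, 95% O2-5% CO2; 45 min stabilisation, field stimulation 2 Hz, 5 ms, 5 V; isometric recording. Cumulative concentration-response curves; pD2 by linear regression; intrinsic activity as fraction of McN-A-343 maximum; means ± SEM of four to six experiments.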

[12] = Agonist activity at muscarinic M2 receptor in guinea pig atrium assessed as inhibition of electrically-stimulated muscle contraction; format: functional, Cavia porcellus, Cardiac atrium
Cavia porcellus [13] = organism: Cavia porcellus; experiment: Selectivity ratio of pD2 for guinea pig muscarinic M3 receptor to pD2 for guinea pig muscarinic M4 receptor
[14] = Agonist activity at muscarinic M4 receptor in guinea pig lung assessed as inhibition of electrically-stimulated muscle contraction; format: functional, Cavia porcellus
[15] = Selectivity ratio of pD2 for guinea pig muscarinic M3 receptor to pD2 for rabbit M1 receptor
Cavia porcellus [16] = organism: Cavia porcellus; experiment: Selectivity ratio of pD2 for guinea pig muscarinic M3 receptor to pD2 for guinea pig muscarinic M2 receptor
Cavia porcellus [17] = organism: Cavia porcellus; experiment: Intrinsic activity at muscarinic M2 receptor in guinea pig atrium assessed as inhibition of electrically-stimulated muscle contraction relative to bathanecol; format: tissue-based; conditions: Cardiac atrium
Cavia porcellus [18] = organism: Cavia porcellus; experiment: Antagonist activity at muscarinic M4 receptor in guinea pig lung assessed as effect on muscle contraction up to 10 uM; format: functional
Oryctolagus cuniculus [19] = organism: Oryctolagus cuniculus; experiment: Intrinsic activity at muscarinic M1 receptor in New Zealand White rabbit vas deferens assessed as inhibition of electrically-stimulated muscle contraction relative to McN-A-343; format: tissue-based; summary of the method: as §2
[20] = Antagonist activity at muscarinic M1 receptor in New Zealand White rabbit vas deferens assessed as effect on muscle contraction; format: functional, Oryctolagus cuniculus

Sequence of Muscarinic acetylcholine receptor M3 (P20309 whole entry): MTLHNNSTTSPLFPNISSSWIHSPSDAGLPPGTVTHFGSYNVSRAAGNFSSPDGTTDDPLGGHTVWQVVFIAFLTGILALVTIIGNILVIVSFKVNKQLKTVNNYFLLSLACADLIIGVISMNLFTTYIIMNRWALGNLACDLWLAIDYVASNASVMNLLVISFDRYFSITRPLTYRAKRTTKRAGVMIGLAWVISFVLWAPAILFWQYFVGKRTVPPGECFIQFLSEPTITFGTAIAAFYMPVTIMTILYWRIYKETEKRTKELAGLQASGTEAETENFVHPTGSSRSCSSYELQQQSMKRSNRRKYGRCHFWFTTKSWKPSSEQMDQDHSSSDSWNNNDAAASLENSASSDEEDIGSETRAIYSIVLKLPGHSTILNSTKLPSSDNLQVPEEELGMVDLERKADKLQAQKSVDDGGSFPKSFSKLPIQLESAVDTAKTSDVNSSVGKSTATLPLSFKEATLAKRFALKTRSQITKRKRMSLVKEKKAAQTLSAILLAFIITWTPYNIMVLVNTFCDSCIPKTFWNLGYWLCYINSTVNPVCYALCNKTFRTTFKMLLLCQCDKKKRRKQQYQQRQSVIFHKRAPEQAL
Sequence of Muscarinic acetylcholine receptor M3 (Cavia porcellus) (Q8VH26 1-587): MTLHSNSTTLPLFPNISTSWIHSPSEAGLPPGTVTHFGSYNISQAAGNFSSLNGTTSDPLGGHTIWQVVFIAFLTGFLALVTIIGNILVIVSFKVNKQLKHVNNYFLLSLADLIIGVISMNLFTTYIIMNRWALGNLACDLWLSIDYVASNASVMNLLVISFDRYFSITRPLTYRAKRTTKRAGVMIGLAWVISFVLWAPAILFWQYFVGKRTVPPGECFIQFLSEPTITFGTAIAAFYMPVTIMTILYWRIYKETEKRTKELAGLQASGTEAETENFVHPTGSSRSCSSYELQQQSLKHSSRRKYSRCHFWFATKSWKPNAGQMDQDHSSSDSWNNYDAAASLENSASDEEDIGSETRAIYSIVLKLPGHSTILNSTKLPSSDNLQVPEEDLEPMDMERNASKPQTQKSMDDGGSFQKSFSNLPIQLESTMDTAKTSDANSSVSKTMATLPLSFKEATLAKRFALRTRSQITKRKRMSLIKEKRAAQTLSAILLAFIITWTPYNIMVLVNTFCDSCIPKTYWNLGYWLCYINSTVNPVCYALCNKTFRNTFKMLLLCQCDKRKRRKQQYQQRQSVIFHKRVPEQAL

SMILES | Ki [1] [µM] | pKb [2] | pD2 [3] | pKb (Oryctolagus cuniculus [4]) | Intrinsic activity [5] | Ki [6] [µM] | Ki [7] [µM] | Intrinsic activity (Cavia porcellus [8]) | Ki [9] [µM] | Ki [10] [µM] | pD2 (Oryctolagus cuniculus [11]) | pD2 [12] | Selectivity ratio (Cavia porcellus [13]) | pD2 [14] | Selectivity ratio [15] | Selectivity ratio (Cavia porcellus [16]) | Intrinsic activity (Cavia porcellus [17]) | pKb (Cavia porcellus [18]) | Intrinsic activity (Oryctolagus cuniculus [19]) | pKb [20]
C[C@H]1OC[C@@H](C[N+](C)(C)C)OC1(C)C.[I-] (relative stereo) | 16.2 | 5.15 | 5.25 | inactive | 0.47 | 32.4 | 20 | 0 | 25.7 | 27.5 | inactive | – | – | – | – | – | – | – | – | –
CC1(C)COC[C@@H](C[N+](C)(C)C)O1.[I-] | 21.4 | – | 6.94 | inactive | 1.16 | 28.2 | 47.9 | 0.18 | 44.7 | 18.2 | inactive | 5.03 | 123 | 4.85 | > 275 | 81 | 0.73 | – | – | –
C[C@@H]1O[C@H](C[N+](C)(C)C)COC1(C)C.[I-] (relative stereo) | 32.4 | – | 5.12 | – | 0.47 | 52.5 | 67.6 | – | 57.5 | 60.3 | – | 4.92 | – | – | – | – | 0.33 | inactive | 0 | 4.61
